PTK2B oligo ant = blocks oligomerization of human Pyk2 in cells; Q14289; Q293 cells, Pyk2 FERM NanoBiT luminescence; hits give low values; z-score (the deposit names both 25 µM and 10 µM); 0.83% of 99,000 active; AID 1347419;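 active = Z-score of -3 or lower, scaled per plate to the spread of control and sample wells; inactive = z-score above -3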;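 note: negative z-score means lost luminescence so less FERM oligomerization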
Target sequence (Q14289 whole entry, looked up): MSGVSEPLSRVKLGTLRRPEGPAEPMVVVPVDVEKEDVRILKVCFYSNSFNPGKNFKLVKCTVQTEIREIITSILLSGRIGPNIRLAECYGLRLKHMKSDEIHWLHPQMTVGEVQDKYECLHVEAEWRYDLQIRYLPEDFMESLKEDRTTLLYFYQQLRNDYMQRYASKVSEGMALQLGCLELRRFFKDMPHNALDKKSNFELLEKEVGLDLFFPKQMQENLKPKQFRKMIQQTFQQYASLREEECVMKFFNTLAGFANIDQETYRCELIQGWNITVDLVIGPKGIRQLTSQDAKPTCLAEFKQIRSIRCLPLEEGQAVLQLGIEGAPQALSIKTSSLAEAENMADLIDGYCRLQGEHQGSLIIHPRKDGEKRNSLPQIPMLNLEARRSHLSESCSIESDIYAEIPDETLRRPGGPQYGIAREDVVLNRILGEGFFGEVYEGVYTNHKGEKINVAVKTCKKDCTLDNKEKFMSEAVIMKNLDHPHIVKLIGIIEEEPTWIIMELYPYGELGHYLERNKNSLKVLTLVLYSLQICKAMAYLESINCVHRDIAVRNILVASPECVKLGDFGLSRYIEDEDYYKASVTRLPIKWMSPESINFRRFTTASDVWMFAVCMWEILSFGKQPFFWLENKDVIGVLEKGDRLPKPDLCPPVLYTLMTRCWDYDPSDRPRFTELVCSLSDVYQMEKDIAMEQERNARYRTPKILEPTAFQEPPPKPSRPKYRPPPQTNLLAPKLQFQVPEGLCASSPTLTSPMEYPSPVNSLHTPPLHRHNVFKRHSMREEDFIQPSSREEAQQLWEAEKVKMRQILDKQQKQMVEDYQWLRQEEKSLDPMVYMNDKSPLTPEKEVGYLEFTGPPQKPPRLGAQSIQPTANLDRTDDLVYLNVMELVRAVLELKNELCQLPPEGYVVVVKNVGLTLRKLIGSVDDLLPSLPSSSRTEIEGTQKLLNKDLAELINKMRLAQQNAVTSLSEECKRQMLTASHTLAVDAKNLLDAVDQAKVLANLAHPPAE
PTEN del growth = growth suppressors of cells with PTEN tumor suppressor deletion | HCT116 PTEN-null viability, CellTiter-Glo, 60 h; hits give low values | 1.2% of 140,000 active | viability, % at 10 µM;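 active = viability at or below a set limit, 4 SD under the median of all tested compounds, cut at about 3.7% in these data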;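 note: PTEN knockout HCT116 line with beta catenin targeted HCT116 as companion control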
Lung fibro prol = blocks proliferation of human lung fibroblasts. viability, % at 10 µM. 1.1% of 85,000 active. LL 47 human lung fibroblast viability, ATP luminescence; hits give low values. AID 719;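 active = viability at or below 50% in the single dose screen; inactive = viability above 50%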;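 note: compound exposure lasted 72 h before the ATP readout; 100% = median luminescence of untreated cell-only wells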
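Times – overnight cell rest, 72 h compound treatment at 37 °C · Test system – human lung fibroblast line LL 47, low passage · Amount – 1,150 cells in each well · Controls – cell-only wells, no compound · Doses – 0.1% DMSO in all compound wells · Measured by – CellTiter-Glo luminescence · Buffer or medium – IMEM plus 15% FBS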
bCat KO growth = beta-catenin-lacking colon tumor cell growth suppression; HCT116 beta-catenin knockout viability, CellTiter-Glo, 60 h; hits give low values; viability, % at 10 µM; 1.5% of 140,000 active;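 active = viability at or under a set limit, the compound median less 4 SD, cut at about 6% in these data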;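 note: 0% = Hyamine 1622 control at 20 µM and 100% = untreated cell control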
H69AR growth 86K = blocks growth of human H69AR lung tumor cells; H69AR lung tumor viability, ATP luminescence, 72 h; hits give low values; 6% of 85,000 active; viability, % at 10 µM;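 active = viability at or below 40%; inactive = viability above 40%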;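 note: multidrug resistant small cell line overexpressing MRP-1 efflux transporter; 100% = mean luminescence of untreated control wells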
HUVEC inhibit = inhibitors of human endothelial cell proliferation | HUVEC proliferation, CellTiter-Glo luminescence, 72 h; hits give low values | viability, % at 10 µM (by protocol) | 1.1% of 86,000 active | AID 648;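 active = viability at or below 30%; inactive = viability above 30%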;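 note: 100% = median luminescence of DMSO-only cell control wells on each plate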
An asterisk follows results filed as active. Shown is part of a subset that was picked to be rich in hits.

Results for Cc1ccccc1-c1cc(-c2ccccc2O)n[nH]1 ?
PTK2B oligo ant: -0.44; PTEN del growth: 34; Lung fibro prol: 77; bCat KO growth: 22; H69AR growth 86K: 33*; HUVEC inhibit: 42

Results for Cc1cccc(N/C=C/C(=O)c2cccs2)c1C ?
PTEN del growth: 60; bCat KO growth: 72

Results for CN1C(=O)c2ccccc2OC1(C)Cc1ccccc1 (configuration not stated) ?
PTEN del growth: 88; bCat KO growth: 88

What do the screens show for `CCN(CCNC(=O)C1CCN(Cc2nc(-c3ccc(Cl)cc3)oc2C)CC1)c1ccccc1`?
PTK2B oligo ant: -0.02; PTEN del growth: 1.6*; Lung fibro prol: 63; bCat KO growth: 1.1*; H69AR growth 86K: 7.3*; HUVEC inhibit: 3.9*

What do the screens show for `Cc1cccnc1NC(=O)c1ccc([N+](=O)[O-])o1`?
PTEN del growth: 45; bCat KO growth: 56

Results for O=C(CCl)NCc1c(Cl)cccc1-n1cccc1 ?
PTK2B oligo ant: 0.6; PTEN del growth: 11; bCat KO growth: 12

How did O=c1c([N+](=O)[O-])c(NC2CCCCC2)c2ccccc2n1-c1ccccc1 do in these assays?
PTK2B oligo ant: -3.7*; PTEN del growth: 87; Lung fibro prol: 93; bCat KO growth: 89; H69AR growth 86K: 73; HUVEC inhibit: 85

How did O=C(CSc1nc2[nH]ncc2c(=O)[nH]1)NCc1ccc(F)cc1 do in these assays?
PTK2B oligo ant: 0.03; PTEN del growth: 92; bCat KO growth: 100

Results for Cc1ccc2[nH]c(=O)c(CN(CCN3CCOCC3)C(=O)Nc3ccccc3F)cc2c1 ?
PTK2B oligo ant: 0.44; PTEN del growth: 98; Lung fibro prol: 91; bCat KO growth: 90; H69AR growth 86K: 72; HUVEC inhibit: 96

Results for CCOC(=O)N1CCN(S(=O)(=O)c2ccc(C(=O)Nc3nnc(C4CC4)o3)cc2)CC1 ?
PTEN del growth: 84; bCat KO growth: 92

How did O=C(NNC1=C(C(=O)C(F)(F)F)CCC1)c1ccccc1O do in these assays?
PTK2B oligo ant: -1.7; PTEN del growth: 82; Lung fibro prol: 62; bCat KO growth: 74; H69AR growth 86K: 30*; HUVEC inhibit: 6.8*

Results for O=C(N/N=C/c1cccs1)C1COc2ccccc2O1 (configuration not stated) ?
PTK2B oligo ant: -0.8; PTEN del growth: 79; Lung fibro prol: 95; bCat KO growth: 81; H69AR growth 86K: 24*; HUVEC inhibit: 69

What do the screens show for `Cc1cccc(C(=O)Nc2ccc(C(=O)/C=C/c3cccnc3)cc2)c1`?
PTEN del growth: 1.6*; bCat KO growth: 1.4*

What do the screens show for `CCOC(=O)c1cnc2ccc(C)cc2c1Sc1ccccc1C(=O)OC`?
PTK2B oligo ant: -4.3*; PTEN del growth: 57; bCat KO growth: 49

Results for Cc1cc(C)cc(OCc2nnc(SCC(=O)OC(C)C)o2)c1 ?
PTK2B oligo ant: 0.36; PTEN del growth: 119; Lung fibro prol: 107; bCat KO growth: 103; H69AR growth 86K: 108; HUVEC inhibit: 93

What do the screens show for `O=C(Nc1nccs1)c1ccc2c(=O)n3c(nc2c1)CCCCC3`?
PTEN del growth: 94; bCat KO growth: 92

Results for CCCOc1ccc(C2C(C(=O)OC)=CN(CCOC)C=C2C(=O)OC)cc1 ?
PTK2B oligo ant: -3.5*; PTEN del growth: 90; Lung fibro prol: 99; bCat KO growth: 106; H69AR growth 86K: 87; HUVEC inhibit: 102

What do the screens show for `CCn1ncc(C2=NOC(C(=O)Nc3c(C)n(C)n(-c4ccccc4)c3=O)C2)c1C` (configuration not stated)?
PTEN del growth: 101; Lung fibro prol: 101; bCat KO growth: 103; H69AR growth 86K: 98; HUVEC inhibit: 49

Results for CCn1c(CCNC(=O)c2ccccc2Cl)n[nH]c1=S ?
PTK2B oligo ant: -0.19; PTEN del growth: 99; bCat KO growth: 101

How did NC(=O)[C@@H]1CCOc2c(I)cc([N+](=O)[O-])cc2C(=O)N[C@@H](CO)C(=O)NCC(=O)N1 do in these assays?
PTEN del growth: 100; bCat KO growth: 93

What do the screens show for `COc1ccc(N2C(=O)CC(Sc3nc(C)cc(C)c3C#N)C2=O)cc1` (configuration not stated)?
PTK2B oligo ant: 1.9; PTEN del growth: 85; Lung fibro prol: 104; bCat KO growth: 84; H69AR growth 86K: 79; HUVEC inhibit: 85

What do the screens show for `Cn1cc(C(=O)NC2CCCCCCC2)c(=O)c2cc(S(=O)(=O)N3CCCC3)ccc21`?
PTK2B oligo ant: -1.1; PTEN del growth: 80; Lung fibro prol: 49*; bCat KO growth: 95; H69AR growth 86K: 32*; HUVEC inhibit: 52

What do the screens show for `COc1cccc(N(CC(=O)Nc2ccc3c(c2)OCO3)S(=O)(=O)c2ccccc2)c1`?
PTK2B oligo ant: -3.1*; PTEN del growth: 80; bCat KO growth: 81

What do the screens show for `O=C(CC(SCCO)c1ccc(F)cc1)c1ccco1` (configuration not stated)?
PTK2B oligo ant: -0.38; PTEN del growth: 2.5*; bCat KO growth: 4.0*

How did CCN(CC)CC#CCC(C)(c1ccccc1)c1ccccc1 do in these assays?
PTK2B oligo ant: -0.75; PTEN del growth: 10; bCat KO growth: 10

What do the screens show for `Cc1cccc(NC(=O)Cn2cnc3ccccc3c2=O)c1C`?
PTK2B oligo ant: 0.22; PTEN del growth: 90; Lung fibro prol: 96; bCat KO growth: 98; H69AR growth 86K: 97; HUVEC inhibit: 95

Results for CCn1ncc(C2=NOC(C(=O)NCc3ccccc3)C2)c1C (configuration not stated) ?
PTK2B oligo ant: 1.2; PTEN del growth: 19; Lung fibro prol: 49*; bCat KO growth: 15; H69AR growth 86K: 26*; HUVEC inhibit: 50

Results for COc1ccccc1N1CCN(CC(=O)c2c(C)[nH]c3cc(C)ccc23)CC1 ?
PTK2B oligo ant: -1; PTEN del growth: 57; Lung fibro prol: 100; bCat KO growth: 55; H69AR growth 86K: 37*; HUVEC inhibit: 32

How did COc1ccc(NC(=O)C2CC(=O)OC23CCOC(C)(C)C3)cc1 (configuration not stated) do in these assays?
PTK2B oligo ant: 0; PTEN del growth: 94; Lung fibro prol: 98; bCat KO growth: 95; H69AR growth 86K: 88; HUVEC inhibit: 91

What do the screens show for `O=C(NC1CCCCC1)C(c1ccc2ncccc2c1)N(Cc1ccc(F)cc1)C(=O)c1cccs1` (configuration not stated)?
PTK2B oligo ant: -3.9*; PTEN del growth: 70; bCat KO growth: 74

How did CC(C)CC(C(=O)Nc1oc(-c2ccccc2)c(-c2ccccc2)c1C#N)N1C(=O)c2ccccc2C1=O (configuration not stated) do in these assays?
PTK2B oligo ant: -3.7*; PTEN del growth: 88; Lung fibro prol: 89; bCat KO growth: 97; H69AR growth 86K: 91; HUVEC inhibit: 82

Results for Cc1cc(=O)oc2cc(NC(=O)C3COc4ccccc4O3)ccc12 (configuration not stated) ?
PTK2B oligo ant: 0.34; PTEN del growth: 76; Lung fibro prol: 74; bCat KO growth: 92; H69AR growth 86K: 39*; HUVEC inhibit: 91
